Series [1] has as its system Mus musculus. In words: Antidiabetic activity in HFD-fed C57BL/6J mouse assessed as increase in insulin secretion at 10 mg/kg, po pretreated for 1 hr followed by glucose challenge by OGTT. It is filed as functional, organism-based.
The test system of series [2] is Mus musculus. In words: Toxicity in HFD-fed C57BL/6J mouse assessed as induction of hypoglycemia at 10 mg/kg, po after 1 hr. Type of series: organism-based. The following applies: in vivo.
Series [3] deals with Mus musculus. In words: Antidiabetic activity in HFD-fed C57BL/6J mouse assessed as decrease in blood glucose AUC at 10 mg/kg, po pretreated for 1 hr followed by glucose challenge after 1 hr of compound dosing measured up to 120 mins post glucose challenge by OGTT. Type of series: functional, organism-based. Put shortly: (§1)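 Male C57BL/6J mice on high-fat diet for ten days. Fasted overnight and grouped by weight and blood glucose at 12.5 h. Compound given orally at 1, 3, 10 or 30 mg/kg in 0.5% methylcellulose at 15 h; oral glucose 5 g/kg at 16 h.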

Series [4] relates to Mus musculus. In words: Antidiabetic activity in HFD-fed C57BL/6J mouse assessed as decrease in blood glucose level at 10 mg/kg, po pretreated for 1 hr followed by glucose challenge by OGTT. It is filed as functional, organism-based. Put shortly:
as §1

The structures appear in SMILES notation. The source made the active and inactive calls. No cut-off for these calls is given here.

For the molecule `COc1ccc(Cl)cc1C(=O)NCCc1ccc(S(=O)(=O)NC(=O)NC2CCCCC2)cc1` [GLYBURIDE], the result in series [1], in series [3] and in series [4] was Active. For the same molecule, the Activity result in series [2] is given as “Toxic”.

The values are drawn from ChEMBL document CHEMBL4052694, “Discovery of novel 5-oxa-2,6-diazaspiro[3.4]oct-6-ene derivatives as potent, selective, and orally available somatostatin receptor subtype 5 (SSTR5) antagonists for treatment of type 2 diabetes mellitus” (Bioorg Med Chem, 2017).
